Laboratory results taken from ChEMBL document CHEMBL3414565, “Discovery of novel AHLs as potent antiproliferative agents” (Eur J Med Chem, 2015).

Assays:
MCF7 [1] = assay: Induction of apoptosis in human MCF7 cells assessed as viable cells at 8 uM after 12 hrs by annexin V-FITC/propidium iodide staining-based flow cytometry (reference value: 85.4%); format: functional; details: MCF7, 12 h, read-out: Activity
Outline: (§1)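 MCF-7 cells were plated at 5.0 × 10^6 cells/mL and held 12 or 24 h at 37 °C. Exponentially growing cells then received complete medium (blank) or compound at 0, 2, 4 or 8 for 12 or 24 h. Harvested cells were stained with Annexin V-FITC/PI and analysed by flow cytometry. Quadrants were scored as live, early apoptotic (annexin+/PI−), late apoptotic (double positive) and damaged (PI+ only).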

MCF7 [2] = assay: Induction of apoptosis in human MCF7 cells assessed as late apoptotic cells at 2 uM after 24 hrs by annexin V-FITC/propidium iodide staining-based flow cytometry (reference value: 2.1%); format: functional; outline: as §1
MCF7 [3] = assay: Induction of apoptosis in human MCF7 cells assessed as late apoptotic cells at 4 uM after 24 hrs by annexin V-FITC/propidium iodide staining-based flow cytometry (reference value: 2.1%); format: functional; outline: as §1
MCF7 [4] = assay: Induction of apoptosis in human MCF7 cells assessed as late apoptotic cells at 8 uM after 24 hrs by annexin V-FITC/propidium iodide staining-based flow cytometry (reference value: 2.1%); format: functional; outline: as §1
MCF7 [5] = assay: Induction of apoptosis in human MCF7 cells assessed as necrotic cells at 8 uM after 24 hrs by annexin V-FITC/propidium iodide staining-based flow cytometry (reference value: 6.2%); format: functional; outline: as §1
MCF7 [6] = assay: Induction of apoptosis in human MCF7 cells assessed as viable cells at 8 uM after 24 hrs by annexin V-FITC/propidium iodide staining-based flow cytometry (reference value: 87.1%); format: functional; details: MCF7, 24 h, read-out: Activity
MCF7 [7] = assay: Induction of apoptosis in human MCF7 cells after 12 to 24 hrs by annexin V-FITC/propidium iodide staining-based flow cytometry; format: functional, cell-based; outline: as §1
MCF7 [8] = assay: Cell cycle arrest in human MCF7 cells assessed as accumulation at G1/G0 phase at 2 uM after 12 hrs by propidium iodide staining-based flow cytometry (reference value: 60.51%); format: functional
MCF7 [9] = assay: Cell cycle arrest in human MCF7 cells assessed as accumulation at S phase at 2 uM after 12 hrs by propidium iodide staining-based flow cytometry (reference value: 26.65%); format: functional
MCF7 [10] = assay: Cell cycle arrest in human MCF7 cells assessed as accumulation at G2/M phase at 2 uM after 12 hrs by propidium iodide staining-based flow cytometry (reference value: 16.53%); format: functional
MCF7 [11] = assay: Cell cycle arrest in human MCF7 cells assessed as accumulation at G1/G0 phase at 4 uM after 12 hrs by propidium iodide staining-based flow cytometry (reference value: 60.51%); format: functional
MCF7 [12] = assay: Cell cycle arrest in human MCF7 cells assessed as accumulation at G2/M phase at 4 uM after 12 hrs by propidium iodide staining-based flow cytometry (reference value: 16.53%); format: functional
MCF7 [13] = assay: Cell cycle arrest in human MCF7 cells assessed as accumulation at S phase at 8 uM after 12 hrs by propidium iodide staining-based flow cytometry (reference value: 26.65%); format: functional
MCF7 [14] = assay: Cell cycle arrest in human MCF7 cells assessed as accumulation at G2/M phase at 8 uM after 12 hrs by propidium iodide staining-based flow cytometry (reference value: 16.53%); format: functional
MCF7 [15] = assay: Cell cycle arrest in human MCF7 cells assessed as accumulation at G1/G0 phase at 2 uM after 24 hrs by propidium iodide staining-based flow cytometry (reference value: 46.77%); format: functional
MCF7 [16] = assay: Cell cycle arrest in human MCF7 cells assessed as accumulation at S phase at 2 uM after 24 hrs by propidium iodide staining-based flow cytometry (reference value: 40.08%); format: functional
MCF7 [17] = assay: Cell cycle arrest in human MCF7 cells assessed as accumulation at G2/M phase at 2 uM after 24 hrs by propidium iodide staining-based flow cytometry (reference value: 16.27%); format: functional
MCF7 [18] = assay: Cell cycle arrest in human MCF7 cells assessed as accumulation at G2/M phase at 4 uM after 24 hrs by propidium iodide staining-based flow cytometry (reference value: 16.27%); format: functional
MCF7 [19] = assay: Cell cycle arrest in human MCF7 cells assessed as accumulation at G1/G0 phase at 8 uM after 24 hrs by propidium iodide staining-based flow cytometry (reference value: 46.77%); format: functional
MCF7 [20] = assay: Cell cycle arrest in human MCF7 cells assessed as accumulation at S phase at 8 uM after 24 hrs by propidium iodide staining-based flow cytometry (reference value: 40.08%); format: functional
MCF7 [21] = assay: Cell cycle arrest in human MCF7 cells assessed as accumulation at G2/M phase at 8 uM after 24 hrs by propidium iodide staining-based flow cytometry (reference value: 16.27%); format: functional
MCF7 [22] = assay: Cell cycle arrest in human MCF7 cells assessed as accumulation at G2/M phase at 2 to 8 uM by propidium iodide staining-based flow cytometry; format: functional; details: TDE = time-dependent effect
MCF7 [23] = assay: Cytotoxicity against human MCF7 cells after 72 hrs by MTT assay; format: functional, cell-based; details: MCF7, 72 h
Outline: (§2)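 Cells were grown in RPMI1640 and seeded at 5 × 10^3 cells/well, then left 24 h at 37 °C. Medium was replaced with fresh medium holding a range of compound concentrations, from 10 mM DMSO stocks with final DMSO at most 0.1%. Exposure lasted 72 h. MTT (5 mg/mL) was added for 4 h at 37 °C, formazan was dissolved in DMSO and A570 was read. IC50 came from dose-response curves as mean ± SD of three independent experiments.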

[24] = Cytotoxicity against human EC9706 cells after 72 hrs by MTT assay; format: functional, cell-based; details: EC9706, 72 h; outline: as §2
SMMC-7721 = assay: Cytotoxicity against human SMMC7721 cells after 72 hrs by MTT assay; format: functional, cell-based; details: SMMC-7721, 72 h; outline: as §2
[25] = Cytotoxicity against human GES-1 cells after 72 hrs by MTT assay; format: cell-based; details: GES1, 72 h
HEK293 = assay: Cytotoxicity against human HEK293 cells after 72 hrs by MTT assay; format: cell-based; details: HEK293, 72 h
MCF7 [26] = assay: Induction of apoptosis in human MCF7 cells assessed as viable cells at 2 uM after 12 hrs by annexin V-FITC/propidium iodide staining-based flow cytometry (reference value: 85.4%); format: functional; details: MCF7, 12 h, read-out: Activity; outline: as §1
MCF7 [27] = assay: Induction of apoptosis in human MCF7 cells assessed as early apoptotic cells at 4 uM after 12 hrs by annexin V-FITC/propidium iodide staining-based flow cytometry (reference value: 7.2%); format: functional; outline: as §1
MCF7 [28] = assay: Induction of apoptosis in human MCF7 cells assessed as late apoptotic cells at 4 uM after 12 hrs by annexin V-FITC/propidium iodide staining-based flow cytometry (reference value: 2.7%); format: functional; outline: as §1
MCF7 [29] = assay: Induction of apoptosis in human MCF7 cells assessed as viable cells at 4 uM after 12 hrs by annexin V-FITC/propidium iodide staining-based flow cytometry (reference value: 85.4%); format: functional; details: MCF7, 12 h, read-out: Activity; outline: as §1
MCF7 [30] = assay: Induction of apoptosis in human MCF7 cells assessed as late apoptotic cells at 8 uM after 12 hrs by annexin V-FITC/propidium iodide staining-based flow cytometry (reference value: 2.7%); format: functional; outline: as §1
MCF7 [31] = assay: Induction of apoptosis in human MCF7 cells assessed as necrotic cells at 8 uM after 12 hrs by annexin V-FITC/propidium iodide staining-based flow cytometry (reference value: 4.7%); format: functional; outline: as §1

`O=C(CSC(=S)N[C@H]1CCOC1=O)Nc1ccc(C(=O)/C=C/c2ccccc2Cl)cc1` showed a viability at 8 µM (MCF7 [1]) of 75.9%, an Activity (MCF7 [2]) of 2.1% and an Activity (MCF7 [3]) of 3%. The Activity (MCF7 [4]) was 6.1%, the Activity (MCF7 [5]) was 4.8% and the viability at 8 µM (MCF7 [6]) was 46%. For the same molecule, the Activity (MCF7 [7]) was “Dose-dependent effect”, the Activity (MCF7 [8]) was 67.5% and the Activity (MCF7 [9]) was 23.92%. It also gave an Activity (MCF7 [10]) of 18.26%, an Activity (MCF7 [11]) of 58.39% and an Activity (MCF7 [12]) of 20.51%. It also gave an Activity (MCF7 [13]) of 25.84%, an Activity (MCF7 [14]) of 33.6% and an Activity (MCF7 [15]) of 40.44%. It also gave an Activity (MCF7 [16]) of 32.7%, an Activity (MCF7 [17]) of 26.69% and an Activity (MCF7 [18]) of 47.37%. It also gave an Activity (MCF7 [19]) of 14.45%, an Activity (MCF7 [20]) of 33.39% and an Activity (MCF7 [21]) of 63.06%. The Activity (MCF7 [22]) was “tde”, the IC50 (MCF7 [23]) was 5.57 µM and the IC50 [24] was 34.1 µM. The IC50 (SMMC-7721) was 20.4 µM, the IC50 [25] was 23.5 µM and the IC50 (HEK293) was 21.1 µM. For the same molecule, the viability at 2 µM (MCF7 [26]) was 82.1%, the Activity (MCF7 [27]) was 14.7% and the Activity (MCF7 [28]) was 1.7%. For the same molecule, the viability at 4 µM (MCF7 [29]) was 77.9%, the Activity (MCF7 [30]) was 1.6% and the Activity (MCF7 [31]) was 3.5%.
